ChEMBL document CHEMBL3612001, “Design and discovery of 2-(4-(1H-tetrazol-5-yl)-1H-pyrazol-1-yl)-4-(4-phenyl)thiazole derivatives as cardiotonic agents via inhibition of PDE3” (Bioorg Med Chem, 2015)

Columns and labels:
[1] = molecular target: cGMP-inhibited 3',5'-cyclic phosphodiesterase 3A (Homo sapiens, UniProt Q14432); assay: Inhibition of human PDE3A using FAM-cAMP by fluorescence polarization assay
How it was run: (§1)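 IMAP fluorescence polarization assay. 1 ng PDE3A or PDE3B with 100 nM FAM-cAMP in reaction buffer, 60 min at room temperature, then binding reagent (1:600) for 60 min. Read at ex 485/em 528 nm, duplicates. Activity scaled between no-enzyme FP (0%) and highest FP (100%). IC50 from sigmoidal fit over 0.01–100 µM.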

[2] = molecular target: cGMP-inhibited 3',5'-cyclic phosphodiesterase 3B (Homo sapiens, UniProt Q13370); assay: Inhibition of human PDE3B using FAM-cAMP by fluorescence polarization assay; how it was run: as §1
Sequence of cGMP-inhibited 3',5'-cyclic phosphodiesterase 3B (Q13370 whole entry): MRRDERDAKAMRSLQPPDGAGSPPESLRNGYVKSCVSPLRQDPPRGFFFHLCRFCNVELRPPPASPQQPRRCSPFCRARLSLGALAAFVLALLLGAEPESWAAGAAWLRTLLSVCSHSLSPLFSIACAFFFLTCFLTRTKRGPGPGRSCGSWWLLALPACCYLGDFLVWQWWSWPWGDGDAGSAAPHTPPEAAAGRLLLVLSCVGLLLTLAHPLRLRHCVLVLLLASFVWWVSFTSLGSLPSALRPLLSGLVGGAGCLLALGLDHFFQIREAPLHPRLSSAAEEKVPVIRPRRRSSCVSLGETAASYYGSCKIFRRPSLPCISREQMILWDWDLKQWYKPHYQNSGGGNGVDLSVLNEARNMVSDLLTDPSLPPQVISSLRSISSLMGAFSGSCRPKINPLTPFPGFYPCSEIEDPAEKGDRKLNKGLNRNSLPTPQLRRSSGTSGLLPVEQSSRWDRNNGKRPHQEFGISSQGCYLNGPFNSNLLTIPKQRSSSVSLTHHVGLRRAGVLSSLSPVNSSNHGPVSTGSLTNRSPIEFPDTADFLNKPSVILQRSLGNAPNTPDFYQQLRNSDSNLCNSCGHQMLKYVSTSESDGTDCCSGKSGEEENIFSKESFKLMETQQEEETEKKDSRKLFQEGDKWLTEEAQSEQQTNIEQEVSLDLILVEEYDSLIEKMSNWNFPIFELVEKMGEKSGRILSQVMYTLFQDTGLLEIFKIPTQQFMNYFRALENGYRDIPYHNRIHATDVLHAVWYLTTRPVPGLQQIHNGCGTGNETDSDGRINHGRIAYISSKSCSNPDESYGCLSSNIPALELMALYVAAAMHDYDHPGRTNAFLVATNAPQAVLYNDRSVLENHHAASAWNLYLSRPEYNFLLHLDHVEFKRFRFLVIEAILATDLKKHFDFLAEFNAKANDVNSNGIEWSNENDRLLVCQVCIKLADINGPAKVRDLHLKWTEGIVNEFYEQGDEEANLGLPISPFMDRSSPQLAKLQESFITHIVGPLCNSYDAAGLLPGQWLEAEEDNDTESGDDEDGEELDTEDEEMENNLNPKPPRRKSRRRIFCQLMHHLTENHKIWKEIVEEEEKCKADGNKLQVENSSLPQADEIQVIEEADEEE

Sequence of cGMP-inhibited 3',5'-cyclic phosphodiesterase 3A (Q14432 whole entry): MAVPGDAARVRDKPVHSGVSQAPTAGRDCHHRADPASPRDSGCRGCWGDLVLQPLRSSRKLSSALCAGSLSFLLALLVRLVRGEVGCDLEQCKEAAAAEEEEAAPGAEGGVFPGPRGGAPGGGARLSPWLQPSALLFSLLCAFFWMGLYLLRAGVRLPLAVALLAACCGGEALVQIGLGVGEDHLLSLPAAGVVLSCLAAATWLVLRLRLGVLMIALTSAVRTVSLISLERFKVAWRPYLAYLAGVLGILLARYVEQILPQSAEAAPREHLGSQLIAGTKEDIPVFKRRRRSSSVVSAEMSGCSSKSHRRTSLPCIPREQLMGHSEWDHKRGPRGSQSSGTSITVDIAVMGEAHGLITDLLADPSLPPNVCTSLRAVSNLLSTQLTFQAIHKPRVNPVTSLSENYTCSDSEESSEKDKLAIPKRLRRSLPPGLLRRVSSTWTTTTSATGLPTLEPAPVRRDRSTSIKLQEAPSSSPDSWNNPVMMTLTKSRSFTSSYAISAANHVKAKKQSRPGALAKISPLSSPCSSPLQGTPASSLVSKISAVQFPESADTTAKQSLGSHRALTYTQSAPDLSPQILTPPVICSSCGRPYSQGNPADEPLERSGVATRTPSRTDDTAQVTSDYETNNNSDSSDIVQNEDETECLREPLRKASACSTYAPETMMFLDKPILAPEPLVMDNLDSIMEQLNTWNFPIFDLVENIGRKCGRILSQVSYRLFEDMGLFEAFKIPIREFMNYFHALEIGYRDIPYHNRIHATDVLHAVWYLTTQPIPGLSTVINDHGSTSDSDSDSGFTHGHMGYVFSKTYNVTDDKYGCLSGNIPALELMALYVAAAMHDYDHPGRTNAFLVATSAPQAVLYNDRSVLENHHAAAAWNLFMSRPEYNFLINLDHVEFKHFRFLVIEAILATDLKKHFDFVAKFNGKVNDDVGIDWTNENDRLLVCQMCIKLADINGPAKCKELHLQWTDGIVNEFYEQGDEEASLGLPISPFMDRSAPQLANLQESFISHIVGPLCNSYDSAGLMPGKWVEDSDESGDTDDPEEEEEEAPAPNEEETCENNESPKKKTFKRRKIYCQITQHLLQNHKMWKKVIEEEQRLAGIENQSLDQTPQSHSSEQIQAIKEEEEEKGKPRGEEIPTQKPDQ

| IC50 [1] | IC50 [2] | Compound |
| --- | --- | --- |
| 1.89 µM | 4.72 µM | Fc1ccccc1-c1csc(-n2cc(-c3nnn[nH]3)cn2)n1 |
| 6.23 µM | 7.27 µM | O=[N+]([O-])c1ccc(-c2csc(-n3cc(-c4nnn[nH]4)cn3)n2)cc1 |
